Measured values as given in ChEMBL document CHEMBL1124179, “Nucleotide derivatives of 2,7-diaminomitosene” (1988).

Experiments:
L1210 [1] = test: Uptake of a initial concentration of 10 ug/mL of compound in medium by L1210 cells after 10 min expressed as drug concentration in cells; assay type: functional, cell-based; conditions: Mus musculus
In short: (§1)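 Cultured L1210 leukemia cells were incubated with drug in medium for set times. Cells were then washed in phosphate buffered saline and lysed by sonication in distilled water. Drug in the lysate was measured by HPLC on a short C18 column with methanol-water (65:35), against a peak-height standard curve that was linear over the range. Experiments were run in duplicate.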

L1210 [2] = test: Uptake of a initial concentration of 10 ug/mL of compound in medium by L1210 cells after 30 min expressed as drug concentration in cells; assay type: functional, cell-based; conditions: Mus musculus; in short: as §1
L1210 [3] = test: Uptake of a initial concentration of 100 ug/mL of compound in medium by L1210 cells after 10 min expressed as drug concentration in cells; assay type: functional, cell-based; conditions: Mus musculus; in short: as §1
L1210 [4] = test: Uptake of a initial concentration of 100 ug/mL of compound in medium by L1210 cells after 30 min expressed as drug concentration in cells; assay type: functional, cell-based; conditions: Mus musculus; in short: as §1
L1210 [5] = test: Uptake of a initial concentration of 10 ug/mL of compound in medium by L1210 cells after 60 min expressed as drug concentration in cells; assay type: functional, cell-based; conditions: Mus musculus; in short: as §1
L1210 [6] = test: Uptake of a initial concentration of 100 ug/mL of compound in medium by L1210 cells after 60 min expressed as drug concentration in cells; assay type: functional, cell-based; conditions: Mus musculus; in short: as §1
L1210 [7] = test: Inhibition of L1210 leukemia cells, after exposure to compound for period of 1 hr; assay type: functional; conditions: Mus musculus, L1210, 1 h; read-out: ID50 (the source's name)
In short: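 Soft-agar colony-forming assay using L1210 murine lymphocytic leukemia cells at 4×10^4/mL. Drug exposure was either 1 h or continuous, with continuous dosing done by adding drug to the final plating medium (RPMI 1640, 10% fetal bovine serum, 1% penicillin/streptomycin, 0.3% agar). Read-out is percent survival of colony-forming cells, as the mean of six values (three plates in each of two experiments). ID50 is given as molar concentration.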

L1210 [8] = test: The compound was evaluated for survival of L1210 cells, when compound was exposed for a period of 1 hr 1X (10e -6)M conc; assay type: functional, Mus musculus
In short: (§2)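 L1210 murine lymphocytic leukemia cells at 4×10^4/mL were exposed to drug for 1 h and then cloned in soft agar. The plating medium was RPMI 1640 with 10% fetal bovine serum, 1% penicillin-streptomycin and 0.3% agar. Read-out was percent survival of colony-forming cells, taken as the mean of six values (three plates in each of two experiments).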

L1210 [9] = test: The compound was evaluated for survival of L1210 cells, when compound was exposed for a period of 1 hr 1X (10e -5)M conc; assay type: functional, Mus musculus; in short: as §2
L1210 [10] = test: The compound was evaluated for survival of L1210 cells, when compound was exposed for a period of 1 hr 1X (10e -7)Mconc; assay type: functional, Mus musculus; in short: as §2
L1210 [11] = test: The compound was evaluated for survival of L1210 cells, when compound was exposed for a period of […] 1X (10e -8)Mconc; assay type: functional, Mus musculus
In short: (§3)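 In a soft-agar colony-forming assay, L1210 murine lymphocytic leukemia cells (4×10^4/mL) were exposed to drug continuously, with drug added to the final plating medium. That medium was RPMI 1640 with 10% fetal bovine serum, 1% penicillin-streptomycin and 0.3% agar. Read-out was percent survival of colony-forming cells, given as the mean of six values (three plates, two experiments).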

L1210 [12] = test: The compound was evaluated for survival of L1210 cells, when compound was exposed for a period of 1 hr 5*(10e -5)M conc; assay type: functional, Mus musculus; in short: as §2
L1210 [13] = test: The compound was evaluated for survival of L1210 cells, when compound was exposed for a period of […] 1X (10e -9)M conc; assay type: functional, Mus musculus; in short: as §3
L1210 [14] = test: The compound was evaluated for survival of L1210 cells, when compound was exposed for a period of […] 5*(10e -8)M conc; assay type: functional, Mus musculus; in short: as §3
L1210 [15] = test: The compound was evaluated for survival of L1210 cells, when compound was exposed for a period of […] 1X (10e -7)M conc; assay type: functional, Mus musculus; in short: as §3

Work on CC1=C(N)C(=O)c2c(COC(N)=O)c3n(c2C1=O)CC(N)C3OP(=O)(O)OC[C@H]1O[C@@H](n2ccc(=O)[nH]c2=O)[C@H](O)[C@@H]1O (some centres undefined) yielded a Concentration (L1210 [1]) of 8 µg/mL, a Concentration (L1210 [2]) of 1 µg/mL and a Concentration (L1210 [3]) of 20 µg/mL. For the same compound, the Concentration (L1210 [4]) was 20 µg/mL, the Concentration (L1210 [5]) was 2.5 µg/mL and the Concentration (L1210 [6]) was 1 µg/mL. For the same compound, the IC50 (L1210 [7]) was 13.3 µM.
In the case of CC1=C(N)C(=O)c2c(COC(N)=O)c3n(c2C1=O)CC(N)C3OP(=O)(O)OC[C@H]1O[C@@H](n2cc(F)c(=O)[nH]c2=O)C[C@@H]1O (some centres undefined), the IC50 (L1210 [7]) is reported as 14 µM.
Compound CO[C@@]12[C@H](COC(N)=O)C3=C(C(=O)C(C)=C(N)C3=O)N1C[C@@H]1N[C@@H]12.O=c1[nH]c(=O)n([C@H]2C[C@H](O)[C@@H](CO)O2)cc1F has a Survival (L1210 [8]) of 48%, a Survival (L1210 [9]) of 1% and a Survival (L1210 [10]) of 100%. For the same compound, the Survival (L1210 [11]) was 70%, the Survival (L1210 [12]) was 2% and the Survival (L1210 [13]) was 84%. For the same compound, the Survival (L1210 [14]) was 42% and the Survival (L1210 [15]) was 3%.
CC1=C(N)C(=O)c2c(COC(N)=O)c3n(c2C1=O)CC(N)C3[18OH] (centres undefined) was tested, and the IC50 (L1210 [7]) was 62 µM.
Work on O=c1[nH]c(=O)n([C@H]2C[C@H](O)[C@@H](CO)O2)cc1F [FLOXURIDINE] yielded a Survival (L1210 [8]) of 94%, a Survival (L1210 [9]) of 92% and a Survival (L1210 [10]) of 98%. For the same compound, the Survival (L1210 [11]) was 76%, the Survival (L1210 [12]) was 89% and the Survival (L1210 [13]) was 100%. For the same compound, the Survival (L1210 [14]) was 68% and the Survival (L1210 [15]) was 62%.
Work on CO[C@@]12[C@H](COC(N)=O)C3=C(C(=O)C(C)=C(N)C3=O)N1C[C@@H]1N[C@@H]12 [MITOMYCIN] yielded a Survival (L1210 [8]) of 52%, a Survival (L1210 [9]) of 1% and a Survival (L1210 [10]) of 89%. The Survival (L1210 [11]) was 100%, the Survival (L1210 [12]) was 2% and the Survival (L1210 [13]) was 98%. The Survival (L1210 [14]) was 73%, the Survival (L1210 [15]) was 7% and the IC50 (L1210 [7]) was 3.1 µM.
